Assay [1] concerns Trypanosoma brucei. As to the kind of experiment: Minimum concentration producing complete lysis of all trypanosomes within 30 min at 37 degrees C in vitro. The format is functional. The procedure, abridged: (§1)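 T. brucei EATRO 110 bloodstream forms from infected rat or mouse blood, 1.5-2 × 10^7/mL in 1:1 phosphate-buffered saline-glucose and MEM, held on ice and used within 8 h. At 37 °C, turbidity was followed at 750 nm. Compound was added at 5–1000 μM final, with Me2SO ≤1% v/v. Phase microscopy scored lysis at 5, 10 and 30 min. MLC is the lowest concentration lysing all within 30 min. Near-MLC concentrations were repeated on 2–3 harvests.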

The test system of assay [2] is Mus musculus. As to the kind of experiment: Maximum tolerated (nonfatal) intraperitoneal dose tested in mice infected with Trypanosoma brucei.
Assay [3] relates to Trypanosoma brucei. As to the kind of experiment: Minimum concentration producing complete lysis of all trypanosomes within 30 min at 37 degrees C in vitro in the presence of bovine serum albumin. The format is functional, organism-based. The procedure, abridged:
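Trypanolysis of T. brucei EATRO 110 bloodstream forms (1.5-2 × 10^7/mL, 1:1 phosphate-buffered saline-glucose/MEM) with 0.3% bovine serum albumin added to the suspending medium, 37 °C. Compound was added at 5–1000 μM final with Me2SO ≤1% v/v. Turbidity was read at 750 nm and lysis checked microscopically at 5, 10 and 30 min. MLC is the lowest concentration giving complete lysis within 30 min.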

Assay [4] has as its system Mus musculus. As to the kind of experiment: Maximum tolerated (nonfatal) intraperitoneal dose tested in mice infected with Trypanosoma brucei. The format is functional. In short, it runs like this:
(§2)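 Female Swiss-Webster mice (20-25 g) infected ip with 5×10^4 T. brucei EATRO 110 in freshly drawn infected mouse blood diluted with minimum essential medium. Groups of five mice received compound ip 4-6 h post-infection, as a milled suspension in saline with 0.25% methylcellulose or as a saline solution. A dose was scored toxic if mean survival was <90% of untreated controls or deaths occurred within 72 h; the compound was then retested at a lower dose.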

Assay [5] deals with Mus musculus. As to the kind of experiment: Maximum tolerated (nonfatal) intraperitoneal dose tested in mice infected with Trypanosoma brucei. The format is functional. The procedure, abridged: as §2
In assay [6] the test system is Trypanosoma brucei. As to the kind of experiment: Minimum concentration producing complete lysis of all trypanosomes within 30 min at 37 degrees C in vitro; IA is Inactive at 5 uM. It is filed as functional, organism-based. In short, it runs like this: as §1

Active and inactive are the calls of the source. No cut-off for these calls is given here.

For the compound `Cc1c(O)c2ccccc2c2c1sc(NCCCN1CCN(C)CC1)[n+]2C.Cl.[Cl-]`, the Min lytic concentration with Trypanosoma brucei [1] was found to be 100 µM. Also, the Max dose with Mus musculus [2] was determined as 100 mg/kg. Also, the Concentration in the assay on Trypanosoma brucei [3] was determined as 100 µM.

In the case of `Cl.Nc1nc2c(cc(O)c3ccccc32)s1`, the Min lytic concentration with Trypanosoma brucei [1] is over 500 µM. This compound showed a Max dose in the assay on Mus musculus [4] of 100 mg/kg.

`CCCCCCNc1sc2c(C)c(O)c3ccccc3c2[n+]1CCCCCC.[Cl-]` showed a Min lytic concentration with Trypanosoma brucei [1] of over 10 µM. Besides, the Max dose with Mus musculus [2] amounted to 200 mg/kg.

The compound `Cc1c(O)c2ccccc2c2c1sc1[n+]2CCCN1.[Cl-]` had a Min lytic concentration in the assay with Trypanosoma brucei [1] of over 100 µM. The compound further displayed a Max dose in the assay with Mus musculus [2] of 200 mg/kg.

With `Cc1c(O)c2ccccc2c2c1sc(NCCCN(CCO)CCO)[n+]2C.[Cl-]`, in the assay on Trypanosoma brucei [1], the Min lytic concentration is 100 µM. This compound had a Max dose with Mus musculus [2] of 50 mg/kg. Also, the Concentration in the assay on Trypanosoma brucei [3] was determined as 200 µM.

In the assay on Trypanosoma brucei [1], `Cc1c(O)c2ccccc2c2c1sc(NCCc1ccccc1)[n+]2C.[Cl-]` registered a Min lytic concentration of 10 µM. Moreover, the Max dose with Mus musculus [2] came out at 400 mg/kg.

As for `Cc1c(O)c2ccccc2c2nc(N)sc12.Cl`, in the assay with Trypanosoma brucei [1], the Min lytic concentration amounted to 100 µM. In the assay on Mus musculus [5], this compound had a Max dose of 50 mg/kg.

With `CCCCNc1sc2c(C)c(O)c3ccccc3c2[n+]1CCCC.[Cl-]`, the Min lytic concentration in the assay with Trypanosoma brucei [1] is 10 µM. The compound further returned a Max dose in the assay on Mus musculus [2] of 400 mg/kg. Further, the Concentration with Trypanosoma brucei [3] came to 100 µM.

With `COc1ccc(Nc2nc3c(s2)c(C)c(O)c2ccccc23)cc1.Cl`, in the assay on Trypanosoma brucei [1], the Min lytic concentration stood at 10 µM. Moreover, the Max dose in the assay on Mus musculus [5] worked out at 400 mg/kg.

In the assay with Trypanosoma brucei [1], `Cc1c(O)c2ccccc2c2c1sc(Nc1ccccc1)[n+]2CCO.[Cl-]` gave a Min lytic concentration of over 5 µM. Moreover, the Max dose with Mus musculus [2] came to 400 mg/kg.

In the assay on Trypanosoma brucei [1], `Nc1nc(N)nc(Nc2ccc([As]3SCC(CO)S3)cc2)n1` (configuration not stated) [MELARSOPROL] registered a Min lytic concentration of 100 µM.

With `C=CCNc1nc2c(s1)c(C)c(O)c1ccccc12.Cl`, in the assay on Trypanosoma brucei [1], the Min lytic concentration was 20 µM. Moreover, the Max dose in the assay on Mus musculus [2] amounted to 200 mg/kg.

`Cc1c(O)c2ccccc2c2c1sc(NCCO)[n+]2C.[Cl-]` displayed a Min lytic concentration in the assay on Trypanosoma brucei [1] of 100 µM. For the same compound, the Max dose with Mus musculus [2] amounted to 100 mg/kg.

With `Cc1c(O)c2ccccc2c2c1sc(NC1CCCCC1)[n+]2CCO.[Cl-]`, in the assay with Trypanosoma brucei [1], the Min lytic concentration was found to be 20 µM. The compound further came in with a Max dose with Mus musculus [2] of 400 mg/kg.

`CCCCCCCCNc1sc2c(C)c(O)c3ccccc3c2[n+]1C.[Cl-]` came in with a Min lytic concentration in the assay with Trypanosoma brucei [1] of 10 µM. In addition, the Max dose in the assay on Mus musculus [2] is 200 mg/kg.

Compound `COCCNc1sc2c(C)c(O)c3ccccc3c2[n+]1C.[Cl-]` returned a Min lytic concentration in the assay on Trypanosoma brucei [1] of 50 µM. Moreover, the Max dose with Mus musculus [2] was 50 mg/kg.

`C=CCNc1sc2c(C)c(O)c3ccccc3c2[n+]1CC=C.[Cl-]` gave a Min lytic concentration in the assay on Trypanosoma brucei [1] of 20 µM. Moreover, the Max dose with Mus musculus [2] stood at 400 mg/kg.

For the compound `CNc1nc2c(s1)c(C)c(O)c1ccccc12.Cl`, the Min lytic concentration in the assay on Trypanosoma brucei [1] was 30 µM. Moreover, the Max dose with Mus musculus [5] is 100 mg/kg.

In the assay with Trypanosoma brucei [1], `Cc1c(O)c2ccccc2c2nc(Nc3ccccc3)sc12.Cl` yielded a Min lytic concentration of 20 µM. For the same compound, in the assay with Mus musculus [2], the Max dose stood at 200 mg/kg.

The compound `CCNc1sc2c(C)c(O)c3ccccc3c2[n+]1CC.[Cl-]` yielded a Min lytic concentration in the assay on Trypanosoma brucei [1] of 50 µM. In the assay on Mus musculus [2], this compound showed a Max dose of 200 mg/kg. The Concentration in the assay with Trypanosoma brucei [3] came out at 200 µM.

For `Cc1c(O)c2ccccc2c2c1sc(Nc1ccccc1)[n+]2C.[Cl-]`, the Min lytic concentration with Trypanosoma brucei [1] was 10 µM. The compound also yielded a Max dose with Mus musculus [2] of 200 mg/kg.

`CC(=O)c1cccc(Nc2sc3c(C)c(O)c4ccccc4c3[n+]2C)c1`: the Max dose in the assay on Mus musculus [2] turned out to be 200 mg/kg. Moreover, the Min lytic concentration result in the assay with Trypanosoma brucei [6] is “inactive”.

With `CCCCNc1sc2c(C)c(O)c3ccccc3c2[n+]1C.[Cl-]`, in the assay with Trypanosoma brucei [1], the Min lytic concentration is 10 µM. The same compound registered a Max dose in the assay on Mus musculus [2] of 200 mg/kg.

In the assay with Trypanosoma brucei [1], `Cc1c(O)c2ccccc2c2c1sc1[n+]2CCN1.[Cl-]` gave a Min lytic concentration of 30 µM. The Max dose with Mus musculus [2] was 200 mg/kg.

In the assay with Trypanosoma brucei [1], `CNc1sc2c(C)c(O)c3ccccc3c2[n+]1C.[Cl-]` yielded a Min lytic concentration of 100 µM. Further, in the assay with Mus musculus [2], the Max dose came to 50 mg/kg.

On to `CCCNc1sc2c(C)c(O)c3ccccc3c2[n+]1CCC.[Cl-]`, for which the Min lytic concentration in the assay on Trypanosoma brucei [1] turned out to be 30 µM. This compound also gave a Max dose with Mus musculus [2] of 400 mg/kg.

On to `Cc1c(O)c2ccccc2c2c1sc(NCC(C)C)[n+]2CC(C)C.[Cl-]`, for which, in the assay with Trypanosoma brucei [1], the Min lytic concentration worked out at 10 µM. Also, in the assay with Mus musculus [2], the Max dose stood at 200 mg/kg.

Source of the values: ChEMBL document CHEMBL1122070, “Potential antitrypanosomal agents. 1,N2-Disubstituted 2-amino-5-hydroxy-4-methylnaphtho[1,2-d]thiazolium salts and related compounds” (1982).
